High-throughput results: PubChem BioAssay, several laboratories
Most compounds without a hit are left out; they make up all but 1.8% or so of the library.
PPC-1+TRAIL kill – kills PPC-1 cancer cells in the presence of TRAIL; actives 0.41% (n = 220,000); AID 1443; PPC-1 cells + TRAIL, ATPLite viability luminescence; cell killing (% activity), % at 4 µM or 5 µM;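 active means cell killing above 50% in the first pass at 4 µM, then a duplicate retest at 5 µM averaging 50% or more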;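 further: plate controls were cells with TRAIL plus DMSO for no effect and medium-only wells lacking cells for full effect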
STAT3 blocker – STAT3 signaling inhibition; U3A cells, IL-6 STAT3-luciferase reporter, luminescence; host cell line lacks STAT1; inhibition, % at 5.5 µM; actives 0.89% (n = 190,000);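 active means inhibition above the mean inhibition across all screened compounds plus 3 SD, cut at about 44% in these data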;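 further: 0% = DMSO only wells and 100% = 100 µM nifuroxazide control wells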
C8 TRAIL sens – caspase-8 TRAIL sensitization; NB7+C8 cells + TRAIL, ATPlite viability luminescence; inhibition (viability loss, TRAIL sensitization), % at 10 µM; actives 1% (n = 360,000); AID 624354;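 active means compounds causing at least 50% loss of cell viability in the single-dose screen, relative to plate controls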
STAT3 activator – STAT3 signaling activation; U3A cells, IL-6 STAT3-luciferase reporter, luminescence; 100% = signal with IL-6 EC80 alone; activation (% of control), % at 5.6 µM; actives 0.91% (n = 190,000); AID 871;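 active means activation above the screen-wide mean of compound activation plus 3 SD, cut at about 130% in these data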;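 further: 0% = background luminescence of wells with medium and substrate only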
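Material: human STAT1-deficient U3A cells with stable STAT3-luciferase reporter / Probe or stimulus: IL-6 stimulus at 33 ng/mL final / Schedule: 1 h compound pre-exposure, 6 h IL-6 stimulation, 37 °C / Technique: luminescence / Read-out basis: percent of IL-6-only median luminescence / Control set: IL-6-only high control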
STAT1 blocker – inhibitors of IFN-gamma induced STAT1 signaling | NIH 3T3 STAT1-luciferase reporter, luminescence | inhibition, % at 5.5 µM | actives 0.35% (n = 200,000);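 active means inhibition above a set limit, the mean inhibition across all tested compounds plus 3 SD, cut at about 34% in these data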;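 further: 0% = IFN-gamma with DMSO and 100% = IFN-gamma with 300 µM nifuroxazide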
Active calls of the source: *; / = not tested or not shown.

SMILES | PPC-1+TRAIL kill | STAT3 blocker | C8 TRAIL sens | STAT3 activator | STAT1 blocker
CCCCN1C(=O)C(=O)N(CC(=O)c2cc(C)n(C3CC3)c2C)C1=O | / | / | 21 | / | /
CC1(C(=O)Nc2ccc3c(c2)OCCO3)CSCC(=O)N1CCc1ccccc1F (stereo not given) | / | / | -12 | / | /
COn1c(SC(C)C)nc2ccccc2c1=O | -1 | 9 | 17 | 96 | 4
O=C(Oc1ccc(Br)cc1C(=O)/C=C/c1ccccc1F)c1ccco1 | / | -39 | 24 | 140* | -1
O=C(CSc1nnc(NC(=O)c2cccc(F)c2)s1)NCC1CCCO1 (stereo not given) | / | / | 36 | / | /
Oc1ccc(-c2nccc(-c3cccs3)n2)cc1 | -18 | -47 | 1 | 140* | -46
O=C(Nc1ccc(NC(=O)c2ccccc2F)cn1)c1ccco1 | / | / | 54* | / | /
O=C(c1ccc2c(=O)n3c(nc2c1)CCCCC3)N1CCN(c2ccc([N+](=O)[O-])cc2)CC1 | / | / | 18 | / | /
O=C(c1ccc2c(=O)n(-c3ccccc3)c(=S)[nH]c2c1)N1CCN(c2ccccc2)CC1 | / | / | 4 | / | /
NC(=O)c1ccc(NC(=O)Nc2ccc3c(c2)OCO3)cc1 | / | / | 32 | / | /
COc1ccccc1C(=O)Nc1nc2cc3c(cc2s1)OCCO3 | 36 | / | 59* | / | -42
Cc1cc(NC(=O)c2cc3n(n2)C(C(F)(F)F)CC(c2ccco2)N3)no1 (stereo not given) | -9 | 12 | 60* | 97 | -7
O=C(Nc1ccc(Cl)cc1)Nc1cccc(C(=O)O)c1 | 27 | 99* | 65* | 18 | 88*
C[C@H](NC(=O)c1ncn2c1c(=O)[nH]c1ccc(Br)cc12)c1ccccc1 | / | / | 91* | / | /
NNc1nc2c(-c3ccc(Cl)cc3)nnn2c2ccccc12 | 29 | -54 | 37 | 144* | -41
Cn1c(=O)c(C(=O)c2ccccc2)nc2ccccc21 | -8 | -7 | -7 | 111 | -3
CCOC(=O)C1CCCN(C(=O)c2sc(-c3ccccc3)nc2C)CC1 (stereo not given) | / | / | -18 | / | /
COCCNC(=O)c1c[nH]c2ccc(S(=O)(=O)N3CCc4ccccc43)cc2c1=O | 43 | 36 | 71* | 76 | 26
CCOC(=O)c1cc2c(s1)-c1ccccc1CC2 | 12 | -76 | -1 | 174* | -34
Cc1cc(N/N=C/c2ccc(O)cc2O)nc(-c2ccccc2O)n1 | 34 | 6 | 77* | 93 | -24
O=C1c2cccnc2C(=O)N1CO | 1 | -4 | 2 | 104 | 0
COc1ccc2nc(C)cc(N/N=C/c3ccccc3)c2c1 | / | / | 53* | / | /
CC(=O)c1cc(Cl)ccc1OC(=O)c1ccco1 | 5 | 0 | 15 | 106 | 0
Cc1ccc2nc(-c3ccc(SCC(=O)N4CCc5ccccc54)nc3)[nH]c2c1 | 56* | -43 | 65* | 143* | -35
O=C(Cn1cnc2c(OCc3ccccc3)ncnc21)N[C@H](CO)Cc1cc2ccccc2[nH]1 | / | / | -1 | / | /
SMILES | PPC-1+TRAIL kill | STAT3 blocker | C8 TRAIL sens | STAT3 activator | STAT1 blocker
CC(C)CC(=O)c1c(O)c(C=O)c(O)c2c1O[C@@]1(C)[C@@H](C2)C[C@H]2C[C@@H]1C2(C)C | / | / | 20 | / | /
CCCCCCn1c(=O)n2n(c1=O)C[C@]1(OC(=O)NC3CC3)CN(S(=O)(=O)c3ccc(C)cc3)C[C@]1(O)C2 | / | / | 11 | / | /
Fc1ccc(-c2nc(-c3cccs3)no2)cc1 | -3 | / | 1 | / | /
CC(=O)n1cc(N(C(=O)CCl)c2ccc(Cl)cc2)c2ccccc21 | 39 | / | 94* | / | /
CCCOc1cc(C)c(S(=O)(=O)NCc2cccs2)cc1C | / | / | 7 | / | /
Cc1nnc(SCC(=O)Nc2ccc(-c3nc4ccccc4s3)cc2)s1 | 22 | -8 | 67* | 105 | -63
COc1cccc(/C=C2\SC(=S)N(CCCC(=O)N(CCO)c3ccccc3)C2=O)c1 | / | / | 61* | / | /
CCOC(=O)C1=C(CC)Nc2ccccc2N=C1NC(=O)Nc1ccc(Cl)c(Cl)c1 | -8 | -7 | 56* | 104 | 7
CC(=O)NC(c1ccc(F)c(F)c1)c1nc(-c2cnc3ccccc3c2)cs1 (stereo not given) | / | / | 0 | / | /
O=C(c1ccc(CNS(=O)(=O)c2ccc(Br)cc2)cc1)N1CCCCC1 | / | / | 14 | / | /
C#CCOCCOCCOCCNc1nc(N2CCN(C(=O)CCCCCCCCCCNC(=O)[C@H](CCCCN)n3cc(C[C@@H](C)CC)nn3)CC2)nc(N2CCN(C(=O)CCCCCCCCCCNC(=O)[C@@H]([C@H](C)O)n3cc(C)nn3)CC2)n1 | / | / | 96* | / | /
CCS(=O)(=O)Nc1ccc(C2=NN(C(=O)c3ccco3)C(c3cccc(F)c3)C2)cc1 (stereo not given) | 19 | 17 | -9 | 90 | 63*
COc1ccc(C=C2CCc3ccccc3C2=O)cc1 | / | / | 87* | / | /
O=c1[nH]c2ccccc2nc1/C=C/c1ccc(F)cc1 | 17 | 5 | 53* | 99 | -67
COc1ccccc1C(=O)O/N=C(\N)c1ccccn1 | 34 | / | 26 | / | /
Cc1cc(C)nc(NC(=O)/C=C/c2ccc3c(c2)OCO3)c1 | 56* | -1 | 64* | 99 | -40
O=C1C=CC(=O)C(CNc2ccc(C(=O)OCc3ccccc3)cc2)=C1 | / | / | 91* | / | /
C/C(=N\Nc1nc2ccccc2s1)c1cccs1 | 43 | -14 | 67* | 109 | -65
COc1cccc2sc(N(C)c3ccccc3)nc12 | 39 | 43 | 60* | 66 | -55
Fc1ccc(Nc2ccc3ccccc3n2)c(F)c1 | 28 | 72* | 40 | 41 | 44*
CC1CCc2nc(NC(=O)C3COc4ccccc4O3)sc2C1 (stereo not given) | 5 | 91* | 18 | 28 | 49*
Cc1nn(-c2ccccc2Cl)c(Cl)c1/C=N/Nc1nc2ccccc2s1 | 46 | 73* | 56* | 39 | 34
COc1ccc(CN(C)CC(=O)NCC(=O)Nc2c(C)cccc2C)cc1 | / | / | 8 | / | /
CCCOc1cccc(C(=O)Nc2cccc(NC(=O)c3ccco3)c2)c1 | 8 | 6 | 2 | 99 | 7
O=C(Nc1ccc2c(c1)OCO2)c1cc(C2CCCCN2S(=O)(=O)Cc2ccccc2)on1 (stereo not given) | / | / | 31 | / | /
COc1ccc2cc(C[C@@H]3CC[C@@H](CNC(N)=O)O3)ccc2c1 | / | / | 0 | / | /
Cc1nc2c(OCc3ccc(C#N)cc3)cccn2c1N(C)C(=O)CCC1CCCC1 | / | / | 10 | / | /
